This is an account of results in ChEMBL document CHEMBL1938284, “Synthesis and biological activity of novel organoselenium derivatives targeting multiple kinases and capable of inhibiting cancer progression to metastases” (Eur J Med Chem, 2012).

SMILES strings stand for the structures. Active and inactive are the calls of the source. The calls are words filed in the database; no cut-off is given here.

For series [1], the target named is Fibroblast growth factor receptor 1 (Homo sapiens) (UniProt P11362). Nature of the series: Inhibition of FGFR1 at 1 uM.
Fibroblast growth factor receptor 1 (Homo sapiens), sequence (P11362 22-822 limits assumed): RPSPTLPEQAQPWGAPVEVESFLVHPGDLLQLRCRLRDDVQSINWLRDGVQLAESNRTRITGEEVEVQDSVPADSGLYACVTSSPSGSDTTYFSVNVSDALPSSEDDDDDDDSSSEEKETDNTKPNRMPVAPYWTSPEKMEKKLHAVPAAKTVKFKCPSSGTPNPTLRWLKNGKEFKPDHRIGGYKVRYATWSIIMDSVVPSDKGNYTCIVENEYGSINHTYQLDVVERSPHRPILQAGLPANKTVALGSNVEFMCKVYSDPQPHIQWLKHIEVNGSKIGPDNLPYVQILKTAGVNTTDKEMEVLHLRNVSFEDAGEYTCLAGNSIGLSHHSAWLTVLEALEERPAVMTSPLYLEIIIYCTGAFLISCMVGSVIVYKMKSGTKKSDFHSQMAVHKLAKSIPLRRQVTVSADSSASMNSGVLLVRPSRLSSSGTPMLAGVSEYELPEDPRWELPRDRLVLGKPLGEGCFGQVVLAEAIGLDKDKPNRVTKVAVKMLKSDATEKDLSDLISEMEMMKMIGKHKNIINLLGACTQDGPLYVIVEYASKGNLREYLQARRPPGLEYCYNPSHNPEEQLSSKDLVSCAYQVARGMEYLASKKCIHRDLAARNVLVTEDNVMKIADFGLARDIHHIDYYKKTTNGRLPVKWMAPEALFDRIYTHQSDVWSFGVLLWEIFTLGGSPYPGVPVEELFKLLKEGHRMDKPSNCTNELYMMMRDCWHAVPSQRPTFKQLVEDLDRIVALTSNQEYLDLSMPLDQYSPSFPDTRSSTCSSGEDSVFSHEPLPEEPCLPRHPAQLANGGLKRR
The target in series [2] is T1, Mitogen-activated protein kinase 12 (Homo sapiens) (UniProt P53778).
T1 sequence (whole entry): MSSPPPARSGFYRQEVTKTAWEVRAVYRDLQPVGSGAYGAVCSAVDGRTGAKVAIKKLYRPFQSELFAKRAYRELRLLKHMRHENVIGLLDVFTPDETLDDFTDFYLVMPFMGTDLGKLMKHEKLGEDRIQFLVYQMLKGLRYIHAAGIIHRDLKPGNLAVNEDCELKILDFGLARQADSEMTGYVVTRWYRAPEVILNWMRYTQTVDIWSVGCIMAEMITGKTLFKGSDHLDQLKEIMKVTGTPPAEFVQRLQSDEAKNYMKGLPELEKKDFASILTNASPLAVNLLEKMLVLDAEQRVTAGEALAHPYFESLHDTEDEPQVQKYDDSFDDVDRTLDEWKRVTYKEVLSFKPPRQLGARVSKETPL
In words: Inhibition of p38-gamma at 1 uM.

Series [3] concerns the target Serine/threonine-protein kinase PAK 1 (Homo sapiens) (UniProt Q13153). Nature of the series: Inhibition of PAK1 at 1 uM.
Series [4] concerns the target Platelet-derived growth factor receptor beta (Homo sapiens) (UniProt P09619). Nature of the series: Inhibition of PDGFRbeta at 1 uM.
Series [5] concerns the target Proto-oncogene tyrosine-protein kinase Src (Homo sapiens) (UniProt P12931). Nature of the series: Inhibition of SRC at 1 uM.
The target of series [6] is RAC-alpha serine/threonine-protein kinase (Homo sapiens, UniProt P31749). Nature of the series: Inhibition of AKT-1.
RAC-alpha serine/threonine-protein kinase, sequence (P31749 whole entry): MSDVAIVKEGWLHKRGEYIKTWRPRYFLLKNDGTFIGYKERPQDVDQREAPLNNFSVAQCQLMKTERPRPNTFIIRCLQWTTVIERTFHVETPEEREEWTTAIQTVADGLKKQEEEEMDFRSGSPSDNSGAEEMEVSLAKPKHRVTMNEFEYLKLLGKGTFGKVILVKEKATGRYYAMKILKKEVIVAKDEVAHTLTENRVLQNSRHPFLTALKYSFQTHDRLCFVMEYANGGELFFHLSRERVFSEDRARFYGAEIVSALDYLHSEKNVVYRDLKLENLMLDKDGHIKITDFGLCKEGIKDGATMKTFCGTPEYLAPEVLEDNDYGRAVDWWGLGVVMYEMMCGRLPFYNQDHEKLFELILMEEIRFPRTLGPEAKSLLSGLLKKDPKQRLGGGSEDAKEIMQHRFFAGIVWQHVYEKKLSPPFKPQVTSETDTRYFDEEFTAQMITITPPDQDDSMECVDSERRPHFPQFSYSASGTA
The target in series [7] is T2, Focal adhesion kinase 1 (Homo sapiens, UniProt Q05397). In words: Inhibition of human recombinant full-length FAK using ATP and Poly Glu:Tyr as substrate after 4 hrs by luminescence analysis. The procedure, abridged: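 Human recombinant full-length FAK incubated 4 h at room temperature in kinase buffer with ATP and Poly Glu:Tyr substrate, with or without compound at various concentrations.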

The target of series [8] is Protein kinase C alpha type (Homo sapiens, UniProt P17252). Nature of the series: Inhibition of PKCalpha.
The subject of series [9] is MDA-MB-231. Nature of the series: Antiangiogenic activity in human MDA231 cells assessed as inhibition of cell migration at 10 uM after 12 to 24 hrs by wound healing migration assay. The class given is functional, cell-based. In a few lines: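 MDA-231 cells grown on coverslips for 24 h, wounded by scraping with a micropipette tip, washed, then kept in fresh medium at 37 °C with compound at 10 μM final or DMSO. Photographed at 12 and 24 h. Remaining wound area measured. DMSO set to 0% inhibition. Mean ± SD of five independent experiments.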

The subject of series [10] is MDA-MB-231. In words: Antiinvasive activity in human MDA231 cells at 10 uM after 48 hrs by Matrigel matrix assay. Format: functional. The procedure, abridged: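 Serum-starved MDA-231 cells (30,000) placed with or without compound (10 μM) in the upper compartment of 8-µm Matrigel-coated Boyden chambers. Lower compartment held DMEM 0.2% BSA with 10% serum. Invasion ran 48 h, then invaded cells were fixed, stained and counted under a 40× objective. DMSO normalized to 0% inhibition. Mean ± SD, five experiments.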

In series [11] the test system is MDA-MB-231. Nature of the series: Antitumor activity against human MDA231 cells xenografted in SCID mouse assessed as tumor growth inhibition at 60 mg/kg, ip administered 3 times a week for a total of 9 doses measured on day 40. Format: functional, organism-based. Also noted: dose 60 mg/kg. In a few lines: (§1)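 Female SCID mice, 6 per group, given 1.5 million MDA-231-M2 cells into the mammary fat pad. Once tumours were palpable, vehicle or compound was given at 60 mg/kg IP 3 times weekly for 9 injections. Mice sacrificed on day 40. Lungs fixed in 10% Bouin's and surface metastases counted by stereomicroscope. Primary tumour volume also recorded. Groups compared to vehicle by unpaired Student t test.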

In series [12] the test system is Mus musculus. In words: Toxicity in SCID mouse xenografted with human MDA231 cells assessed as body weight loss at 60 mg/kg, ip administered 3 times a week for a total of 9 doses. To be noted: in vivo. Also noted: dose 60 mg/kg, route intraperitoneal. Format: organism-based. Background: Xenograft models place foreign cells or tissue in a host animal.
Series [13] has as its system Mus musculus. In words: Apparent toxicity in SCID mouse xenografted with human MDA231 cells at 60 mg/kg, ip administered 3 times a week for a total of 9 doses. Format: organism-based. More on the design: dose 60 mg/kg, route intraperitoneal. As to conditions: in vivo.
The next series has as its system Cancer cell lines. In words: Antitumor activity against human MDA231 cells xenografted in SCID mouse assessed as inhibition of lung metastases of cancer cells at 60 mg/kg, ip administered 3 times a week for a total of 9 doses measured on day 40 by stereomicroscopic analysis. The class given is functional, organism-based. Also noted: dose 60 mg/kg. In a few lines: as §1

In series [14] the target is T2, Focal adhesion kinase 1. Nature of the series: Inhibition of FAK phosphorylation in EGF-stimulated human MDA231 cells using [gamma32P]ATP as substrate at 50 uM after 2 hrs by scintillation counting. Format: cell-based. In a few lines: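 MDA231 cells serum-starved overnight, treated with compound for 2 h, then stimulated with 20 ng/mL EGF for 30 min. Lysates immunoprecipitated with polyclonal anti-FAK. The immunocomplex was assayed in Hepes/MgCl2/MnCl2 buffer with 3 μCi/nmol [γ-32P]-ATP. Reactions stopped by boiling in SDS sample buffer. Bands excised after SDS-PAGE and counted by scintillation. Figure legend gives N = 4.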

The subject of series [15] is MDA-MB-231. Nature of the series: Cytotoxicity against human MDA231 cells at 50 uM. Format: functional, cell-based.

Proto-oncogene tyrosine-protein kinase Src (Homo sapiens), sequence (P12931 2-536 limits assumed): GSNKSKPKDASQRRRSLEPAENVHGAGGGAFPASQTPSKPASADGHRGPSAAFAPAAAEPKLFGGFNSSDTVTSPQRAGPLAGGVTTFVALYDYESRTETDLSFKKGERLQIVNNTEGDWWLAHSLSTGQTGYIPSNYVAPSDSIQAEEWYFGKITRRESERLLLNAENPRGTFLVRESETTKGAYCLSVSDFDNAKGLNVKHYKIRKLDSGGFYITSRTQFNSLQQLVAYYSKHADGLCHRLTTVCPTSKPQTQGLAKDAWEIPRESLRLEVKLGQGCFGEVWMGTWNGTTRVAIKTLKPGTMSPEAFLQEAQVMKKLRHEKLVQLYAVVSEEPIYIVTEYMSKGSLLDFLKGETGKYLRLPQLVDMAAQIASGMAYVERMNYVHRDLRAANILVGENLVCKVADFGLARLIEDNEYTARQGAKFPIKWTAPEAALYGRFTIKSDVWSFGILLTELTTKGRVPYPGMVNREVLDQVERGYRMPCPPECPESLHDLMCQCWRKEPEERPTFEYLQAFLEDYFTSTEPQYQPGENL
Platelet-derived growth factor receptor beta (Homo sapiens), sequence (P09619 whole entry): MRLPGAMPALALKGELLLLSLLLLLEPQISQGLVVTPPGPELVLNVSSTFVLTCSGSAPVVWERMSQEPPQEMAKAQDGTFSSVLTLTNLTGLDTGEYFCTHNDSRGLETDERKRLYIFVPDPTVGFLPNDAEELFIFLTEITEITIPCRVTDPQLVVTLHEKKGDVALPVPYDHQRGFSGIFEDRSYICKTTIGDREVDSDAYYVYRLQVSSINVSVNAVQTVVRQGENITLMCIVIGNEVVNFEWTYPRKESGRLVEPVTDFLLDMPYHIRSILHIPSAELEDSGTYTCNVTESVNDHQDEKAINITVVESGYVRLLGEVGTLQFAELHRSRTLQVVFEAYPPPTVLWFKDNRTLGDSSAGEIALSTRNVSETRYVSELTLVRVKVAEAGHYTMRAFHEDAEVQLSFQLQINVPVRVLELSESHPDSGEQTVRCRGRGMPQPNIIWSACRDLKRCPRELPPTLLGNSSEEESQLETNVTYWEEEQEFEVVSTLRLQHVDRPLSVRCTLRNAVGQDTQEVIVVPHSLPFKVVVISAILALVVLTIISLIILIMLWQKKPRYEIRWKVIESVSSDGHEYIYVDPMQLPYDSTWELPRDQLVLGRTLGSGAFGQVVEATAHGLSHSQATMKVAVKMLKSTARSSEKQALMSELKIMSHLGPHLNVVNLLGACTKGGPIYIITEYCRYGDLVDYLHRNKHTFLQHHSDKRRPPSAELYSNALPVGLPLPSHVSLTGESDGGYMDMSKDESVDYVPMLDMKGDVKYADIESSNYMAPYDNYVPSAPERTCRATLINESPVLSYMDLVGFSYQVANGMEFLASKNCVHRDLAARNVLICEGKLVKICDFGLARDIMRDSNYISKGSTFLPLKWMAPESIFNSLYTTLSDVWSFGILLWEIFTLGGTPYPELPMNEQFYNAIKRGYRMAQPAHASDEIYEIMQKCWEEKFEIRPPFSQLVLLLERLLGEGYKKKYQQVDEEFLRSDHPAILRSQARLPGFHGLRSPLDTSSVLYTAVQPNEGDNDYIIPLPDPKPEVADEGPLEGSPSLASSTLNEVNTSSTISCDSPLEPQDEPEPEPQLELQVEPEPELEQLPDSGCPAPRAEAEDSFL
Serine/threonine-protein kinase PAK 1 (Homo sapiens), sequence (Q13153 whole entry): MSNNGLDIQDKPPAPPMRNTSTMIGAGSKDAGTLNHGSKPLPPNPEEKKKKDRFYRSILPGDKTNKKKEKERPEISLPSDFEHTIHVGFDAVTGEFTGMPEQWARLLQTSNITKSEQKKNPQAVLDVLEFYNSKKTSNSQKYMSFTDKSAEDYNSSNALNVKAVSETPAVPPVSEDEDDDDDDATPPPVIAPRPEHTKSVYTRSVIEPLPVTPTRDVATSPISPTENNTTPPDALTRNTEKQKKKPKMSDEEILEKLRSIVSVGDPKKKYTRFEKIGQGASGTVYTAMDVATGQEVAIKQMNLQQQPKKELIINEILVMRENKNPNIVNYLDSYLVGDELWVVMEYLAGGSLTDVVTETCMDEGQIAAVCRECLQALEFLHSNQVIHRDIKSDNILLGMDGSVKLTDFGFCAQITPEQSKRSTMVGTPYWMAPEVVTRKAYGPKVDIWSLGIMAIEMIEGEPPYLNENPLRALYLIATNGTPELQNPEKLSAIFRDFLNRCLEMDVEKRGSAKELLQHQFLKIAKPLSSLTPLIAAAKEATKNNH

The inhibition is how much of the control response was suppressed. A word on the IC50: it is the concentration that gives 50% inhibition. For the molecule `O=C(CCCn1[se]c2ccccc2c1=O)N[C@@H]1O[C@H](CO)[C@@H](O)[C@H](O)[C@H]1O`, the inhibition in [1], in series [2], in series [3], in [4] and in [5] was 0% in each case. For the same molecule, the IC50 in series [6] was found to be 880 nM; at Focal adhesion kinase 1 [7], 960 nM; in series [8] it was 730 nM.

For the molecule `O=c1c2ccccc2[se]n1-c1ccccc1` [EBSELEN], the inhibition result in the series with MDA-MB-231 [9], in the series with Cancer cell lines and at Focal adhesion kinase 1 [14] was “inactive” each time. The result in the series on MDA-MB-231 [10] was inactive. The “growth inhibition (GI)” value in the series with MDA-MB-231 [11] is “inactive”. Besides, the Activity entry in the series on Mus musculus [12] and with Mus musculus [13] was “Non-toxic” throughout. Further, the inhibition in [1], in series [2], in series [3], in series [4] and in series [5] was 0% each time.

As for `CC(=O)OC[C@H]1O[C@@H](NC(=O)CCCn2[se]c3ccccc3c2=O)[C@H](OC(C)=O)[C@@H](OC(C)=O)[C@@H]1OC(C)=O`, the inhibition in [1], in [2], in series [3], in series [4] and in [5] was 0% in each case. The figures for the IC50 (in [6]; on Focal adhesion kinase 1 [7]; in [8]) were 800 nM, 920 nM and 740 nM, respectively.

In the case of `CC(=O)OC[C@H]1O[C@@H](O[C@H]2[C@H](OC(C)=O)[C@@H](OC(C)=O)[C@H](n3[se]c4ccccc4c3=O)O[C@@H]2COC(C)=O)[C@H](OC(C)=O)[C@@H](OC(C)=O)[C@H]1OC(C)=O`, the “growth inhibition (GI)” value with MDA-MB-231 [11] is “Active”. Moreover, the Activity entry with Mus musculus [12] and in the series with Mus musculus [13] was “Non-toxic” throughout. In addition, the inhibition entry in the series with Cancer cell lines was “Active”. Further, the inhibition in [1], in series [2], in series [3], in series [4] and in series [5] was 0% each time. Further, in the series on MDA-MB-231 [15], the outcome was Active.
